Results reported in ChEMBL document CHEMBL1932929, “Lead optimization of 2-(piperidin-3-yl)-1H-benzimidazoles: identification of 2-morpholin- and 2-thiomorpholin-2-yl-1H-benzimidazoles as selective and CNS penetrating H₁-antihistamines for insomnia” (Bioorg Med Chem Lett, 2012).

How the values were obtained:
[1] = Lipophilicity, log P of the compound; assay type: physicochemical; conditions: octanol/water
Procedure, shortened: (§1)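 Calculated values, not experimentally measured.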

[2] = Dissociation constant, pKa of the compound; assay type: physicochemical; procedure, shortened: as §1
[3] = Drug uptake in brain of Sprague-Dawley rat at 10 mg/kg, po measured after 4 hrs; assay type: ADME, organism-based; design: dose 10 mg/kg, route oral; conditions: read-out: Drug uptake
[4] = Drug uptake in plasma of Sprague-Dawley rat at 30 mg/kg, po measured after 4 hrs; assay type: ADME, organism-based; design: dose 30 mg/kg, route oral; conditions: read-out: Drug uptake
Procedure, shortened: (§2)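 Single oral dose to Sprague Dawley rats; plasma and brain levels measured at 4 h; brain/plasma ratio taken from these 4 h levels.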

[5] = Ratio drug uptake in brain to plasma of Sprague-Dawley rat at 30 mg/kg, po measured after 4 hrs; assay type: ADME, organism-based; design: dose 30 mg/kg, route oral; conditions: read-out: BPR; procedure, shortened: as §2
[6] = Drug uptake in brain of Sprague-Dawley rat at 30 mg/kg, po measured after 4 hrs; assay type: ADME, organism-based; design: dose 30 mg/kg, route oral; conditions: read-out: Drug uptake; procedure, shortened: as §2

| logP [1] | pKa [2] | Compound | also measured |
| --- | --- | --- | --- |
| 3.3 | 7.5 | Cc1ccc(Cn2c([C@@H]3CNCCS3)nc3ccccc32)cc1C |  |
|  |  | CN(CC1CCOCC1)C1CCN(c2nc3ccccc3n2Cc2ccc(F)cc2)CC1 | concentration at 4 h [3]: 94 ng/g |
|  |  | COc1ccc(Cn2c([C@H]3CNCCS3)nc3ccccc32)cc1 | concentration at 4 h [4]: 260 ng/mL; Kp at 4 h [5]: 1.4; concentration at 4 h [6]: 380 ng/g |
| 3.4 | 7.4 | Cc1ccc(Cn2c(C3CNCCO3)nc3ccccc32)cc1C (single isomer, unassigned; (+)) |  |
